Assays:
[1] = tested on: E3 ubiquitin ligase SCF^TIR1; details: rice strain with OsIAA11 P106L; cited from earlier work
[2] = tested on: rice; details: rice strain with OsIAA11 P106L; cited from earlier work
[3] = Succinyl-Ala-Ala-Pro-Phe-NH-Mec; cited from earlier work
[4] = tested on: ^15N-OsIAA11^72−125 (W104-P105 peptide bond); test: Nzz-exchange: catalyzed cis-trans exchange of W104-P105; assay type: biochemical, rice
In short: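 15N-labeled OsIAA11 72–125 substrate (800μM) with 16μM enzyme (LRT2 mutant or homolog) in NMR buffer (50mM KCl, 20mM KPO4, 3mM TCEP, 5mM NaN3, 0.1% protease inhibitor cocktail, pH=6.67). Protein concentrations were set by A280 using theoretical extinction coefficients. Nzz-exchange spectra were processed to give the observed cis-trans exchange rate (kexobs) of the W104-P105 bond with uncertainties.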

Molecule | Proteasomal degradation [1] | Lateral root development [2] | kcat/Km relative to hCypA [3] | Nzz exchange crosspeaks / activity ([4]; 16μM enzyme, 800μM OsIAA11^72–125) | Nzz-measured kexobs ([4]; 1H-15N Nzz exchange, 16μM enzyme, 800μM OsIAA11^72–125, NMR buffer pH=6.67) [s⁻¹] | Activity relative to WT LRT2 on OsIAA11 ([4]; Nzz, % of WT LRT2 activity) [%]
OsIAA11 P106L: OsIAA11 P106L mutation (directly adjacent to the W104-P105 peptide bond) (protein, UniProt Q75GK0 1-233, looked up, variant P106L) Auxin-responsive protein IAA11: MAGLGFDETELRLGLPGAGELAARSSGKRGFAETIDLKLKLQPAAPAAVSGEEGAQEDKEDADAAAAAADEKMSMKRSASQSSVVTAEPDPDKPRAPKAQVVGWPLVRSFRKNVLAEKCKAAALVKVSMDGAPYLRKIDVAMYKSYPELSMAFQNMFTSFTIGKCGSHQQLKESNKLRDDLEYVPTYEDKDGDWMLVGDVPWEMFVESCKRLRIMKGSEAIGLAPRAVEKCKS | evades proteasomal degradation | no induction of lateral root development |  |  |  | 
PPIB: petidyl-prolyl isomerase B from E. coli (Uniprot entry P23869) (protein, UniProt P23869 1-164, looked up) Peptidyl-prolyl cis-trans …: MVTFHTNHGDIVIKTFDDKAPETVKNFLDYCREGFYNNTIFHRVINGFMIQGGGFEPGMKQKATKEPIKNEANNGLKNTRGTLAMARTQAPHSATAQFFINVVDNDFLNFSGESLQGWGYCVFAEVVDGMDVVDKIKGVATGRSGMHQDVPKEDVIIESVTVSE |  |  | more than an order of magnitude higher kcat/Km than hCypA | clear exchange crosspeaks | 0.37 ± 0.04 | 60

Reference: PMC7141409 (Journal of biomolecular NMR, 2019)
